Activity calls are given as the source filed them. The calls are words filed in the database; no cut-off is given here.
Key:
[1] = Cell cycle arrest in human TK6 cells expressing wild type p53 assessed as accumulation at sub-G0/G1 phase after 72 hrs by flow cytometry; format: functional, cell-based
In short: (§1)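 Cells exposed 72 h to vehicle or compound (0.1 μM doxorubicin or 25 μM others) and harvested. Washed twice in ice-cold PBS, then resuspended in hypotonic solution (50 μg/ml propidium iodide, 25 μg/ml RNase, 0.1% sodium citrate, 0.1% Triton X-100) and held 1.5 h at 4°C in the dark. Flow cytometry at 10,000 events per histogram; cell death taken as the sub-G0/G1 fraction.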

TK6 [2] = assay: Cytotoxicity against human TK6 cells expressing wild type p53; format: functional, cell-based
TK6 [3] = assay: Induction of p53 transcriptional activity in human TK6 cells expressing wild type p53 assessed as p21-Cip1/Waf1 expression at 25 uM after 8 hrs by Western blot analysis; format: functional, cell-based
In short: (§2)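 TK6 and WTK1 cells (NH32 also run) treated 8 h at 25 μM, vehicle or doxorubicin 0.1 μM. Extracts immunoblotted for p53, phospho-p53 (Ser15), p21cip1/Waf1 and β-actin.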

TK6 [4] = assay: Induction of apoptosis in human TK6 cells expressing wild type p53 assessed as depolarization of inner mitochondrial membrane potential at 25 uM after 8 hrs by flow cytometry relative to CCCP; format: functional, cell-based
In short: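 TK6 cells exposed 8 h to 25 μM, vehicle, or CCCP 100 μM as depolarisation control. Cells washed in ice-cold PBS and resuspended in PBS. Membrane potential read by flow cytometry as FL1 (JC-1 monomers) versus FL2 (aggregates) dual-parameter plots. Representative of three independent experiments.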

WTK1 [5] = assay: Induction of apoptosis in human WTK1 cells expressing p53 M237I mutant assessed as increase in PARP cleavage at 25 uM after 8 hrs by Western blot analysis; format: functional, cell-based
In short: (§3)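 TK6, NH32 and WTK1 cells treated 8 h with 25 μM or vehicle; doxorubicin 0.1 μM as comparator. Protein extracts analysed by Western blot probed for cleaved PARP, caspase-3 and β-actin.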

WTK1 [6] = assay: Induction of apoptosis in human WTK1 cells expressing p53 M237I mutant assessed as reduction of Bcl-Xl level at 25 uM after 8 hrs by Western blot analysis; format: functional, cell-based
In short: (§4)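 TK6, NH32 and WTK1 cells exposed 8 h to 25 μM, vehicle, or doxorubicin 0.1 μM. Protein extracted and Bcl-xL level assessed by Western blot.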

WTK1 [7] = assay: Induction of apoptosis in human WTK1 cells expressing p53 M237I mutant assessed as increase in cleaved caspase 3 level at 25 uM after 8 hrs by Western blot analysis; format: functional, cell-based; in short: as §3
WTK1 [8] = assay: Induction of p53 phosphorylation at Ser15 in human WTK1 cells expressing p53 M237I mutant at 25 uM after 8 hrs by Western blot analysis; format: functional, cell-based; in short: as §2
NH32 [9] = assay: Induction of apoptosis in p53 deficient human NH32 cells assessed as decrease in pro-caspase 3 level at 25 uM after 8 hrs by Western blot analysis; format: functional, cell-based; in short: as §3
NH32 [10] = assay: Induction of apoptosis in p53 deficient human NH32 cells assessed as increase in PARP cleavage at 25 uM after 8 hrs by Western blot analysis; format: functional, cell-based; in short: as §3
WTK1 [11] = assay: Induction of apoptosis in human WTK1 cells expressing p53 M237I mutant assessed as decrease in pro-caspase 3 level at 25 uM after 8 hrs by Western blot analysis; format: functional, cell-based; in short: as §3
[12] = Cell cycle arrest in human TK6 cells expressing wild type p53 assessed as accumulation at sub-G0/G1 phase at 25 uM after 72 hrs by flow cytometry; format: functional, cell-based
In short: (§5)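 B lymphoblast lines TK6 (wild-type p53), NH32 (p53−/−) and WTK1 (mutant p53) exposed 72 h to 25 μM against vehicle; doxorubicin 0.1 μM as p53-dependent control. Washed twice in ice-cold PBS, held 1.5 h at 4°C in the dark in hypotonic fluorochrome solution (50 μg/ml propidium iodide, 25 μg/ml RNase, 0.1% citrate, 0.1% Triton X-100). Sub-G0/G1 apoptotic percentage from 10,000 events per flow histogram.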

TK6 [13] = assay: Induction of apoptosis in human TK6 cells expressing wild type p53 assessed as decrease in pro-caspase 3 level at 25 uM after 8 hrs by Western blot analysis; format: functional, cell-based; in short: as §3
TK6 [14] = assay: Induction of apoptosis in human TK6 cells expressing wild type p53 assessed as late stage apoptotic cell population at 25 uM after 8 hrs using annexin-V and 7-ADD staining by flow cytometry; format: functional
In short: (§6)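 TK6 cells given 25 μM or vehicle for 8 h, washed twice in ice-cold PBS, stained with Annexin-V-PE plus 7-ADD. Flow cytometry assigned quadrant populations as percent of total cells. Histograms representative of three independent experiments.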

[15] = Cell cycle arrest in p53 deficient human NH32 cells assessed as accumulation at sub-G0/G1 phase at 25 uM after 72 hrs by flow cytometry; format: functional, cell-based; in short: as §5
TK6 [16] = assay: Induction of apoptosis in human TK6 cells expressing wild type p53 assessed as reduction of Bcl-Xl level at 25 uM after 8 hrs by Western blot analysis; format: functional, cell-based; in short: as §4
TK6 [17] = assay: Induction of apoptosis in human TK6 cells expressing wild type p53 assessed as increase in PARP cleavage at 25 uM after 8 hrs by Western blot analysis; format: functional, cell-based; in short: as §3
TK6 [18] = assay: Induction of p53 phosphorylation at Ser15 in human TK6 cells expressing wild type p53 at 25 uM after 8 hrs by Western blot analysis; format: functional, cell-based; in short: as §2
NH32 [19] = assay: Induction of apoptosis in p53 deficient human NH32 cells assessed as increase in cleaved caspase 3 level at 25 uM after 8 hrs by Western blot analysis; format: functional, cell-based; in short: as §3
WTK1 [20] = assay: Induction of p53 transcriptional activity in human WTK1 cells expressing p53 M237I mutant assessed as p21-Cip1/Waf1 expression at 25 uM after 8 hrs by Western blot analysis; format: functional, cell-based; in short: as §2
TK6 [21] = assay: Induction of apoptosis in human TK6 cells expressing wild type p53 assessed as increase in cleaved caspase 3 level at 25 uM after 8 hrs by Western blot analysis; format: functional, cell-based; in short: as §3
NH32 [22] = assay: Induction of apoptosis in p53 deficient human NH32 cells assessed as reduction of Bcl-Xl level at 25 uM after 8 hrs by Western blot analysis; format: functional, cell-based; in short: as §4
TK6 [23] = assay: Induction of apoptosis in human TK6 cells expressing wild type p53 assessed as live cell population at 25 uM after 8 hrs using annexin-V and 7-ADD staining by flow cytometry; format: functional; in short: as §6
TK6 [24] = assay: Induction of apoptosis in human TK6 cells expressing wild type p53 assessed as necrotic cell population at 25 uM after 8 hrs using annexin-V and 7-ADD staining by flow cytometry; format: functional; in short: as §6
[25] = Cell cycle arrest in human WTK1 cells expressing p53 M237I mutant assessed as accumulation at sub-G0/G1 phase at 25 uM after 72 hrs by flow cytometry; format: functional, cell-based; in short: as §5
TK6 [26] = assay: Induction of apoptosis in human TK6 cells expressing wild type p53 assessed as early stage apoptotic cell population at 25 uM after 8 hrs using annexin-V and 7-ADD staining by flow cytometry; format: functional; in short: as §6
TK6 [27] = assay: Induction of p53 phosphorylation at Ser15 in human TK6 cells expressing wild type p53 at 0.1 uM after 8 hrs by Western blot analysis; format: functional, cell-based
In short: (§7)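 Exposure for 8 h to vehicle, 0.1 μM doxorubicin or 25 μM test agents, followed by protein extraction. Western blots probed for total p53, phospho-p53 (Ser15), p21cip1/Waf1 and β-actin.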

WTK1 [28] = assay: Induction of apoptosis in human WTK1 cells expressing p53 M237I mutant assessed as increase in cleaved caspase 3 level at 0.1 uM after 8 hrs by Western blot analysis; format: functional, cell-based
In short: (§8)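 Exposure for 8 h to vehicle, 0.1 μM doxorubicin or 25 μM test agents, followed by protein extraction. Western blots probed for cleaved PARP, caspase-3 and β-actin as loading reference.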

TK6 [29] = assay: Induction of apoptosis in human TK6 cells expressing wild type p53 assessed as decrease in pro-caspase 3 level at 0.1 uM after 8 hrs by Western blot analysis; format: functional, cell-based; in short: as §8
WTK1 [30] = assay: Induction of apoptosis in human WTK1 cells expressing p53 M237I mutant assessed as increase in PARP cleavage at 0.1 uM after 8 hrs by Western blot analysis; format: functional, cell-based; in short: as §8
TK6 [31] = assay: Induction of apoptosis in human TK6 cells expressing wild type p53 assessed as increase in PARP cleavage at 0.1 uM after 8 hrs by Western blot analysis; format: functional, cell-based; in short: as §8
NH32 [32] = assay: Induction of apoptosis in p53 deficient human NH32 cells assessed as increase in PARP cleavage at 0.1 uM after 8 hrs by Western blot analysis; format: functional, cell-based; in short: as §8
[33] = Cell cycle arrest in human TK6 cells expressing wild type p53 assessed as accumulation at sub-G0/G1 phase at 0.1 uM after 72 hrs by flow cytometry; format: functional, cell-based; in short: as §1
TK6 [34] = assay: Induction of p53 transcriptional activity in human TK6 cells expressing wild type p53 assessed as p21-Cip1/Waf1 expression at 0.1 uM after 8 hrs by Western blot analysis; format: functional, cell-based; in short: as §7
WTK1 [35] = assay: Induction of p53 phosphorylation at Ser15 in human WTK1 cells expressing p53 M237I mutant at 0.1 uM after 8 hrs by Western blot analysis; format: functional, cell-based; in short: as §7
NH32 [36] = assay: Induction of apoptosis in p53 deficient human NH32 cells assessed as decrease in pro-caspase 3 level at 0.1 uM after 8 hrs by Western blot analysis; format: functional, cell-based; in short: as §8
TK6 [37] = assay: Induction of apoptosis in human TK6 cells expressing wild type p53 assessed as increase in cleaved caspase 3 level at 0.1 uM after 8 hrs by Western blot analysis; format: functional, cell-based; in short: as §8
[38] = Cell cycle arrest in p53 deficient human NH32 cells assessed as accumulation at sub-G0/G1 phase at 0.1 uM after 72 hrs by flow cytometry; format: functional, cell-based; in short: as §1
WTK1 [39] = assay: Induction of p53 transcriptional activity in human WTK1 cells expressing p53 M237I mutant assessed as p21-Cip1/Waf1 expression at 0.1 uM after 8 hrs by Western blot analysis; format: functional, cell-based; in short: as §7
WTK1 [40] = assay: Induction of apoptosis in human WTK1 cells expressing p53 M237I mutant assessed as decrease in pro-caspase 3 level at 0.1 uM after 8 hrs by Western blot analysis; format: functional, cell-based; in short: as §8
[41] = Cell cycle arrest in human WTK1 cells expressing p53 M237I mutant assessed as accumulation at sub-G0/G1 phase at 0.1 uM after 72 hrs by flow cytometry; format: functional, cell-based; in short: as §1
NH32 [42] = assay: Induction of apoptosis in p53 deficient human NH32 cells assessed as increase in cleaved caspase 3 level at 0.1 uM after 8 hrs by Western blot analysis; format: functional, cell-based; in short: as §8

NCCNC(=O)C(F)F
Activity [1]: inactive
Activity (TK6 [2]): Not toxic

O=C1C2CCN(CC2)C1(CO)CO
Activity (TK6 [3]): inactive
Activity (TK6 [4]): inactive
Activity (WTK1 [5]): inactive
Activity (WTK1 [6]): inactive
Activity (WTK1 [7]): inactive
Activity (WTK1 [8]): inactive
Activity (NH32 [9]): inactive
Activity (NH32 [10]): inactive
Activity (WTK1 [11]): inactive
Activity [12]: Active
Activity (TK6 [13]): inactive
Activity (TK6 [14]): 17.6%
Activity [15]: Active
Activity (TK6 [16]): Active
Activity (TK6 [17]): inactive
Activity (TK6 [18]): inactive
Activity (NH32 [19]): inactive
Activity (WTK1 [20]): inactive
Activity (TK6 [21]): inactive
Activity (NH32 [22]): inactive
Activity (TK6 [23]): 66.1%
Activity (TK6 [24]): 1.3%
Activity [25]: Active
Activity (TK6 [26]): 14.9%

COc1cccc2c1C(=O)c1c(O)c3c(c(O)c1C2=O)C[C@@](O)(C(=O)CO)C[C@@H]3O[C@H]1C[C@H](N)[C@H](O)[C@H](C)O1
Activity (TK6 [3]): inactive
Activity (TK6 [27]): Active
Activity (WTK1 [28]): Active
Activity (WTK1 [8]): inactive
Activity (TK6 [29]): Active
Activity (WTK1 [30]): Active
Activity (TK6 [31]): Active
Activity (NH32 [32]): Active
Activity [33]: Active
Activity (TK6 [34]): Active
Activity (WTK1 [35]): Active
Activity (NH32 [36]): Active
Activity (TK6 [37]): Active
Activity [38]: inactive
Activity (WTK1 [39]): inactive
Activity (WTK1 [40]): Active
Activity (TK6 [18]): inactive
Activity (WTK1 [20]): inactive
Activity [41]: inactive
Activity (NH32 [42]): Active

O=C(CCNC(=O)C(F)F)c1ccccc1
Activity [1]: inactive
Activity (TK6 [2]): Not toxic

Source: ChEMBL document CHEMBL1137756, “Induction of apoptosis promoted by Bang52; a small molecule that downregulates Bcl-x(L)” (2009)
